Data published in paper PMC8859974 (Journal of medicinal chemistry, 2019).

Key:
[1] = biological target: T1, PA-CMG2 interaction (Homo sapiens, UniProt P58335, C175A/R40C); assay: CMG2-PA FRET assay; type: binding; conditions: for inhibitory effect on CMG2-PA interaction (in words): FRET assay
T1 sequence (P58335 40-217 R40C/C175A): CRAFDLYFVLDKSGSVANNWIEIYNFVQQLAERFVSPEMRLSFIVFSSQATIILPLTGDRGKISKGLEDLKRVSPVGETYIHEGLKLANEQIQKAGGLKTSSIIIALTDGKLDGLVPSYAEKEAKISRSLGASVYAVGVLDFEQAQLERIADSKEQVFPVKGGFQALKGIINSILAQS
Procedure, shortened: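 After AF546 dispensing, 32 nM PA-AF488 solution was added and the mix incubated 4 h. Excitation 485 nm; emission 535 and 595 nm. Artifact-filtered Em595/Em535 FRET ratio was converted to % inhibition against an interaction control (100%) and an EDTA no-interaction control (0%).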

[2] = biological target: T1, PA-CMG2 interaction; conditions: cited from earlier work
[3] = test system: bFGF-induced angiogenesis; conditions: oral or intraperitoneal administration; cited from earlier work
[4] = test system: EA.hy926 cells; assay: CellASIC microfluidic chemotactic endothelial cell migration; type: cell-based; conditions: Homo sapiens, EA.hy 926, 12 h, read-out: Best fit IC50, chemotactic endothelial cell migration
[5] = type: in vivo, mice

Question: For O=C(OC[C@@H](OC(=O)c1ccc(O)c(O)c1O)[C@@H]1O[C@H](OC(=O)c2ccc(O)c(O)c2O)[C@H](OC(=O)c2ccc(O)c(O)c2O)[C@H]1OC(=O)c1ccc(O)c(O)c1O)c1ccc(O)c(O)c1O [compound 15, α-D-Galactofuranose pentakis(2,3,4-trihydroxybenzoate)], which IC50 [1] is on record?
Answer: The IC50 was over 10000 nM.

Question: Which “IC50 of binding to CMG2” value [2] does the source give for O=C(OC[C@H]1O[C@@H](OC(=O)c2cc(O)c(O)c(O)c2)[C@H](OC(=O)c2cc(O)c(O)c(O)c2)[C@@H](OC(=O)c2cc(O)c(O)c(O)c2)[C@@H]1OC(=O)c1cc(O)c(O)c(O)c1)c1cc(O)c(O)c(O)c1 [compound 1, 1,2,3,4,6-penta-O-galloyl-ß-D-glucopyranose] here?
Answer: The value was “submicromolar”.

Question: What about the “angiogenesis in the mouse corneal micropocket assay” value [3] of the same molecule?
Answer: The value was “inhibits angiogenesis”.

Question: For O=C(OC[C@H]1O[C@H](O[C@H]2[C@H](OC(=O)c3cc(O)c(O)c(O)c3)[C@@H](OC(=O)c3cc(O)c(O)c(O)c3)[C@H](OC(=O)c3cc(O)c(O)c(O)c3)O[C@@H]2COC(=O)c2cc(O)c(O)c(O)c2)[C@H](OC(=O)c2cc(O)c(O)c(O)c2)[C@@H](OC(=O)c2cc(O)c(O)c(O)c2)[C@@H]1OC(=O)c1cc(O)c(O)c(O)c1)c1cc(O)c(O)c(O)c1 [compound 25, β-D-Maltose octakis(3,4,5-trihydroxybenzoate)], which “inhibitory effect on CMG2-PA interaction (in words)” value (“inhibitory effect” below) [1] is on record?
Answer: The value was “did not inhibit CMG2-PA interaction”.

Question: For O=C(OC[C@H]1O[C@@H](OC(=O)c2cc(O)c(O)c(O)c2)[C@@H](OC(=O)c2cc(O)c(O)c(O)c2)[C@@H](OC(=O)c2cc(O)c(O)c(O)c2)[C@@H]1OC(=O)c1cc(O)c(O)c(O)c1)c1cc(O)c(O)c(O)c1 [compound 8, 1,2,3,4,6-penta-O-galloyl-β-D-mannopyranose], which “affinity for CMG2 relative to the glucose prototype PGG” value ([1]; FRET based binding assay) is on record?
Answer: The value was “up to 10 x”.

Question: And the IC50 [4]?
Answer: Its IC50 is 365 ± 129 nM.

Question: And the weight loss ([5]; 10 mg/kg intraperitoneally, compared to vehicle-treated control animals)?
Answer: Its weight loss is “no significant weight loss”.

Question: And the “signs of toxicity (weight loss, hunched posture, behavioral abnormalities)” value ([5]; treated mice)?
Answer: The value was “no obvious signs of toxicity”.

Question: Which “inhibitory effect” value [1] does the source give for O=C(O[C@@H]1OC[C@@H](OC(=O)c2cc(O)c(O)c(O)c2)[C@@H](OC(=O)c2cc(O)c(O)c(O)c2)[C@H]1OC(=O)c1cc(O)c(O)c(O)c1)c1cc(O)c(O)c(O)c1 [compound 10] here?
Answer: The value was “no inhibitory effect”.

Question: For O=C(O[C@H]1OC[C@@H](OC(=O)c2ccc(O)c(O)c2O)[C@@H](OC(=O)c2ccc(O)c(O)c2O)[C@H]1OC(=O)c1ccc(O)c(O)c1O)c1ccc(O)c(O)c1O [compound 22, α-D-Ribopiranose tetrakis(2,3,4-trihydroxybenzoate)], which “inhibitory effect” value [1] is on record?
Answer: The value was “no inhibitory effect”.

Question: With O=C(O[C@@H]1OC[C@@H](OC(=O)c2ccc(O)c(O)c2O)[C@@H](OC(=O)c2ccc(O)c(O)c2O)[C@H]1OC(=O)c1ccc(O)c(O)c1O)c1ccc(O)c(O)c1O [compound 23, β-D-Ribopiranose tetrakis(2,3,4-trihydroxybenzoate)] as the molecule, how does the “inhibitory effect” value [1] read?
Answer: Its value is “no inhibitory effect”.

Question: Which “inhibitory effect” value [1] does the source give for O=C(OC[C@H]1O[C@H](O[C@H]2O[C@H](COC(=O)c3ccc(O)c(O)c3O)[C@@H](OC(=O)c3ccc(O)c(O)c3O)[C@H](OC(=O)c3ccc(O)c(O)c3O)[C@H]2OC(=O)c2ccc(O)c(O)c2O)[C@@H](OC(=O)c2ccc(O)c(O)c2O)[C@@H](OC(=O)c2ccc(O)c(O)c2O)[C@@H]1OC(=O)c1ccc(O)c(O)c1O)c1ccc(O)c(O)c1O [compound 31, α,α-D-Trehalose octakis(2,3,4-trihydroxybenzoate)] here?
Answer: The value was “did not inhibit CMG2-PA interaction”.

Question: With CCCOC(=O)c1cc(O)c(O)c(O)c1 [propyl gallate] as the molecule, how does the inhibitory activity ([2]; concentrations up to 300 μM) read?
Answer: The inhibitory activity was “do not showed any inhibitory activity”.

Question: For O=C(OC[C@H]1O[C@H](O[C@H]2O[C@H](COC(=O)c3cc(O)c(O)c(O)c3)[C@@H](OC(=O)c3cc(O)c(O)c(O)c3)[C@H](OC(=O)c3cc(O)c(O)c(O)c3)[C@H]2OC(=O)c2cc(O)c(O)c(O)c2)[C@@H](OC(=O)c2cc(O)c(O)c(O)c2)[C@@H](OC(=O)c2cc(O)c(O)c(O)c2)[C@@H]1OC(=O)c1cc(O)c(O)c(O)c1)c1cc(O)c(O)c(O)c1 [compound 27, α,α-D-Trehalose octakis(3,4,5-trihydroxybenzoate)], which “inhibitory effect” value [1] is on record?
Answer: Its value is “did not inhibit CMG2-PA interaction”.
